From ChEMBL document CHEMBL3244231, “Synthesis and identification of the major metabolites of prazosin formed in dog and rat” (J Med Chem, 1977) come the findings set out here.

Data set [1] deals with Canis familiaris. Briefly: Antihypertensive activity in anesthetized normotensive mongrel dog assessed as maximum decrease in blood pressure at 0.1 mg/kg, iv administered at 30 mins intervals. The data set is classed as functional, Canis lupus familiaris. The method in brief:
(§1)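 Anesthetized normotensive mongrel dogs each received escalating iv doses of 0.1, 0.4 and 1.0 mg/kg at 30-min intervals. After each interval, the maximum fall in blood pressure (mm) was read against control. Doses refer to the amine salts and are uncorrected; one agent was given as free base. At least two dogs were used per compound, and ranges are reported.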

The test system of data set [2] is Canis familiaris. Briefly: Antihypertensive activity in anesthetized normotensive mongrel dog assessed as maximum decrease in blood pressure at 0.4 mg/kg, iv administered at 30 mins intervals. The class given is functional, Canis lupus familiaris. The method in brief:
as §1

Data set [3] relates to Canis familiaris. Briefly: Antihypertensive activity in anesthetized normotensive mongrel dog assessed as maximum decrease in blood pressure at 1 mg/kg, iv administered at 30 mins intervals. The class given is functional, Canis lupus familiaris. The method in brief:
as §1

The nature of data set [4]: Drug metabolism in rat assessed as parent compound level in urine. The settings on record: read-out: Drug excretion. The data set is classed as ADME.
A short description of data set [5]: Drug metabolism in dog assessed as parent compound level in urine. The settings on record: read-out: Drug excretion. The data set is classed as ADME, Canis lupus familiaris.
The nature of data set [6]: Drug metabolism in dog assessed as parent compound level in bile. The data set is classed as ADME, Canis lupus familiaris. The settings on record: read-out: Drug excretion.
Data set [7] in a line: Drug metabolism in rat assessed as parent compound level in bile. The class given is ADME. The settings on record: read-out: Drug excretion.

Regarding `COc1cc2nc(N)nc(N)c2cc1OC`, the Activity with Canis familiaris [1] turned out to be 0 mmHg; in the data set on Canis familiaris [2], 3 mmHg; in the data set with Canis familiaris [3], 23 mmHg.
With `COc1cc2nc(N3CCN(C(=O)c4ccco4)CC3)nc(N)c2cc1OC.Cl` [PRAZOSIN HYDROCHLORIDE], the Activity came out at 20 mmHg with Canis familiaris [1], 45 mmHg in the data set with Canis familiaris [2] and 55 mmHg in the data set with Canis familiaris [3]. The dose excreted in data set [4], in data set [5], in data set [6] and in data set [7] was 6% in each case.
With `COc1cc2nc(N3CCN(C(=O)c4ccco4)CC3)nc(N)c2cc1O.O=S(=O)(O)O`, the figures for the Activity with Canis familiaris [2] and with Canis familiaris [3] were 10 mmHg and 15 mmHg, respectively.
For `COc1cc2c(N)nc(N3CCN(C(=O)c4ccco4)CC3)nc2cc1O.O=S(=O)(O)O` the same measures were 12 mmHg and 18 mmHg.
